Our source for the Activity and IC50 values is ChEMBL document CHEMBL1137542, “Probing multivalent carbohydrate-lectin interactions by an enzyme-linked lectin assay employing covalently immobilized carbohydrates” (Bioorg Med Chem, 2007).

For assay [1], the system named is Triticum aestivum. In words: Inhibition of binding of HRP labeled WGA to immobilized porcine stomach […] relative to N-acetyl-glucosamine. In a few lines:
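IC50 measured in the PSM-coated ELLA (WGA-HRP 1 μg mL⁻¹ final, 60 min pre-incubation with inhibitor, 90 min at 37 °C, ABTS read at 405 nm, duplicate). Relative potency β is the GlcNAc IC50 divided by the ligand IC50, with GlcNAc set to β = 1.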

Assay [2] in a line: Inhibition of binding of HRP labeled WGA to immobilized porcine stomach […]. Further details: species or system Triticum aestivum. In a few lines: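 Plates coated overnight at room temperature with porcine stomach mucin (4.12 μg mL⁻¹ in PBS, pH 7.3), then blocked with 1% BSA, 90 min at 37 °C. WGA-HRP (1 μg mL⁻¹ final) pre-incubated 60 min at 37 °C with serially diluted inhibitor, then 90 min at 37 °C on plates. ABTS/H₂O₂ read-out at pH 4.0, 30 min, stopped with H₂SO₄, A405. IC50 from % inhibition curves, duplicate.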

Assay [3] is described as follows: Inhibition of binding of HRP labeled WGA to immobilized N-acetyl-glucosamine. Further details: species or system Triticum aestivum. A digest of the protocol:
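Covalent GlcNAc surface: amino plates activated with 0.5% 1,4-phenylene diisothiocyanate in DMSO for 3 h, then treated overnight with 1 mM spacer-linked GlcNAc amine at pH 10.1. Blocking was 1% BSA. WGA-HRP (1 μg mL⁻¹ final) was pre-incubated with inhibitor dilutions for 60 min at 37 °C, then incubated on the plates for 90 min at 37 °C. ABTS/H₂O₂ read at 405 nm. IC50 from % inhibition, duplicate.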

Assay [4] deals with Triticum aestivum. Kind of assay: Inhibition of binding of HRP labeled WGA to immobilized N-acetyl-glucosamine relative to N-acetyl-glucosamine. In a few lines: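 IC50 values come from the covalently immobilized GlcNAc ELLA (thiourea-linked spacer GlcNAc, WGA-HRP 1 μg mL⁻¹, 37 °C incubations, ABTS read at 405 nm, duplicate). β expresses potency relative to GlcNAc, with GlcNAc set to β = 1.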

With `CC(=O)N[C@H]1[C@H](OC/C=C\COC(=O)NCCN(CCNC(=O)OC/C=C\CO[C@@H]2O[C@H](CO)[C@@H](O)[C@H](O)[C@H]2NC(C)=O)CCNC(=O)OC/C=C\CO[C@@H]2O[C@H](CO)[C@@H](O)[C@H](O)[C@H]2NC(C)=O)O[C@H](CO)[C@@H](O)[C@@H]1O`, the Activity in the assay with Triticum aestivum [1] was 40; in the assay with Triticum aestivum [4] it was 420. Also, the 50% inhibitory concentration (IC50) (commonly the concentration needed to halve the response being measured) was 25 mM in assay [2] and 0.055 µM in assay [3].

Consider `CC(=O)N[C@H]1[C@H](OC/C=C\COC(=O)NCc2cccc(CNC(=O)OC/C=C\CO[C@@H]3O[C@H](CO)[C@@H](O)[C@H](O)[C@H]3NC(C)=O)c2)O[C@H](CO)[C@@H](O)[C@@H]1O`, for which the Activity with Triticum aestivum [1] was 50. Besides, the IC50 in assay [2] came to 20 mM.

With `CCCNC(=O)OC/C=C\CO[C@@H]1O[C@H](CO)[C@@H](O)[C@H](O)[C@H]1NC(C)=O`, the Activity with Triticum aestivum [1] was found to be 4.2. The molecule also gave a half-maximal inhibitory concentration (IC50) in assay [2] of 240 mM.

Consider `CC(=O)N[C@@H]1[C@@H](O)[C@H](O)[C@@H](CO)O[C@H]1O` [N-ACETYLGLUCOSAMINE], for which the Activity with Triticum aestivum [1] amounted to 1. The IC50 in assay [2] stood at 1000 mM; in assay [3] it was 23 µM.

`CC(=O)N[C@H]1[C@H](OC/C=C\COC(=O)NCCCOCCCCOCCCNC(=O)OC/C=C\CO[C@@H]2O[C@H](CO)[C@@H](O)[C@H](O)[C@H]2NC(C)=O)O[C@H](CO)[C@@H](O)[C@@H]1O` returned an Activity in the assay with Triticum aestivum [1] of 17. In assay [2], the concentration for half-maximal inhibition (IC50) is 60 mM.

In the case of `CC(=O)N[C@H]1[C@H](OC/C=C\COC(=O)NCc2ccc(CNC(=O)OC/C=C\CO[C@@H]3O[C@H](CO)[C@@H](O)[C@H](O)[C@H]3NC(C)=O)cc2)O[C@H](CO)[C@@H](O)[C@@H]1O`, the Activity in the assay on Triticum aestivum [1] amounted to 67; in the assay with Triticum aestivum [4] it was 260. The half-inhibitory concentration (IC50) in assay [2] was found to be 15 mM; in assay [3], 0.088 µM.

On to `CC(=O)N[C@H]1[C@H](OC/C=C\CO)O[C@H](CO)[C@@H](O)[C@@H]1O`, for which the figures for the Activity in the assay on Triticum aestivum [1] and with Triticum aestivum [4] were 2 and 1.9, respectively. Further, the values for the 50% inhibitory concentration (IC50) in assay [2] and in assay [3] were 500 mM and 12 µM, respectively.

On to `CC(=O)N[C@H]1[C@H](OC/C=C\COC(=O)NCCCOCCOCCOCCCNC(=O)OC/C=C/CO[C@@H]2O[C@H](CO)[C@@H](O)[C@H](O)[C@H]2NC(C)=O)O[C@H](CO)[C@@H](O)[C@@H]1O`, for which the figures for the Activity with Triticum aestivum [1] and with Triticum aestivum [4] were 13 and 80, respectively. Also, the results for the IC50 in assay [2] and in assay [3] were 75 mM and 0.288 µM, respectively.

As to `C=CCO[C@@H]1O[C@H](CO)[C@@H](O)[C@H](O)[C@H]1NC(C)=O`, the Activity in the assay on Triticum aestivum [1] was determined as 3.6; with Triticum aestivum [4], 2.3. The 50% inhibitory concentration (IC50) in assay [2] worked out at 280 mM; in assay [3] it was 10 µM.

Consider `CC(=O)N[C@H]1[C@H](OC/C=C\COC(=O)NCCNCCNC(=O)OC/C=C\CO[C@@H]2O[C@H](CO)[C@@H](O)[C@H](O)[C@H]2NC(C)=O)O[C@H](CO)[C@@H](O)[C@@H]1O`, for which the Activity in the assay on Triticum aestivum [1] stood at 25. This molecule gave a half-maximal inhibitory concentration (IC50) in assay [2] of 40 mM.

For the molecule `CC(=O)N[C@H]1[C@H](OC/C=C\COC(=O)NCc2ccccc2)O[C@H](CO)[C@@H](O)[C@@H]1O`, the Activity in the assay on Triticum aestivum [1] worked out at 10. This molecule also came in with a 50% inhibitory concentration (IC50) in assay [2] of 100 mM.
